Laboratory results taken from PMC10363772 (RSC Advances, 2023).
Values after ≈ are worked out from the molar mass of the structure shown.

Experiments:
[1] = Solubility studies of nano-curcumin in water; assay type: physicochemical; conditions: deionized water
Summary of the method: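 Each test sample was stirred in 30 mL deionized water at room temperature for 24 h to make a saturated solution. Undissolved particles were removed by centrifugation, and the liquid was filtered through a PTFE membrane. The filtrate was diluted with an equal volume of deionized water, and dissolved curcumin was quantified by UV/Vis absorbance at 422 nm.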

β-glucosidase = assay: β-Glucosidase inhibition assay; assay type: biochemical; conditions: for β-glucosidase inhibition: at 100 μg mL^−1
[2] = DPPH free radical scavenging assay; conditions: at 75 μg mL^−1
Summary of the method: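 Test samples were mixed with 3.0 mL of 0.1 mM DPPH in methanol, shaken vigorously, and held 30 min at room temperature in the dark. Absorbance was read at 515 nm and % scavenging calculated. BHT was the positive control and methanol the negative control.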

[3] = system: rat intestinal α-glucosidase; assay: α-Glucosidase inhibition assay; assay type: biochemical; conditions: for α-glucosidase inhibition: at 100 μg mL^−1
α-amylase = biological target: T1, α-amylase (Sus scrofa, UniProt P00690); assay: α-Amylase inhibitory assay; assay type: biochemical; conditions: at 100 μg mL^−1
T1 sequence (P00690 16-511): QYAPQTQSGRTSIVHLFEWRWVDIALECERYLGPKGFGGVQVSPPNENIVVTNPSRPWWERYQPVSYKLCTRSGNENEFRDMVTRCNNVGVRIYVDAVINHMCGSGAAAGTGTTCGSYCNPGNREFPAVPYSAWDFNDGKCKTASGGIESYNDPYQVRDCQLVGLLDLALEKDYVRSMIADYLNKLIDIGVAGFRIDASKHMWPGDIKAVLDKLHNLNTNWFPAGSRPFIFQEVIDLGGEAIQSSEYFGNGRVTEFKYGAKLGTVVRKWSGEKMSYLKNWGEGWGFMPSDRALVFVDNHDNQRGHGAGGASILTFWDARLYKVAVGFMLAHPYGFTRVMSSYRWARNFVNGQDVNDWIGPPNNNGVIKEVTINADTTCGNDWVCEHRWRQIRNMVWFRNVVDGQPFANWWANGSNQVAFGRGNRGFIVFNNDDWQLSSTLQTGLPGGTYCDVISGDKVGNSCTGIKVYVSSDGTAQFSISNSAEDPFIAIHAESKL

solubility at 24 h [1] [µg/mL]	solubility thermodynamic at 24 h ([1]; water, thermodynamic from solid) [µM]	IC50, mean ± SD, β-Glucosidase (β-glucosidase) [µg/mL]	β-glucosidase inhibition (β-glucosidase) [%]	α-glucosidase inhibition [3] [%]	α-amylase inhibition (α-amylase) [%]	IC50, mean ± SD, α-Glucosidase [3] [µg/mL]	Structure (SMILES)	DPPH free radical scavenging activity [2] [%]
0.98 (≈ 2.66 µM)	2.68 (≈ 0.987 µg/mL)	51.92 ± 0.14 (≈ 141 µM)	50.38 ± 0.11	47.87 ± 0.31	–	–	COc1cc(/C=C/C(=O)CC(=O)/C=C/c2ccc(O)c(OC)c2)ccc1O [Curcumin, diferuloylmethane]	45.63 ± 0.78
–	–	–	–	–	–	–	Cc1cc(C(C)(C)C)c(O)c(C(C)(C)C)c1 [BHT, Butylated hydroxytoluene]	50.48 ± 1.11
–	–	45.55 ± 0.21 (≈ 70.6 µM)	66.05 ± 0.47	66.04 ± 0.18	68.74 ± 0.28	45.76 ± 0.13 (≈ 70.9 µM)	C[C@H]1O[C@H](O[C@H]2[C@H](O)[C@@H](O)[C@@H](O[C@H]3[C@H](O)[C@@H](O)C(O)O[C@@H]3CO)O[C@@H]2CO)[C@H](O)[C@@H](O)[C@@H]1N[C@H]1C=C(CO)[C@@H](O)[C@H](O)[C@H]1O (stereo partly drawn) [Acarbose, acarbose]	–
